Results taken from publication PMC3059335 (Investigational New Drugs, 2010).

Assays:
[1] = human, cited from earlier work
[2] = tested on: αvβ3 and αvβ5-mediated cell adhesion; settings: read-out: IC50, inhibition of αvβ3 and αvβ5-mediated cell adhesion; cited from earlier work
[3] = tested on: patients with advanced solid tumours; settings: phase I testing of doses up to 2400 mg/m^2 twice weekly; cited from earlier work
[4] = tested on: patients with solid tumors; test: toxicity monitoring of continuous infusion cilengitide; type: in vivo
[5] = pharmacokinetics of continuous infusion cilengitide; type: in vivo, human
Outline: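 Test compound given as fixed-dose continuous IV infusion (1–40 mg/hr) via venous access port, diluted in 0.9% NaCl or 5% dextrose; bag changed weekly. Heparinised blood (10 mL) taken day 1 pre-dose and 2 h post-start, then weekly for 4 weeks before and 2 h after bag change. Plasma frozen at −80°C, run in duplicate by HPLC-MS/MS. Steady-state concentration, Vss and clearance reported as mean and SD; Vd assumes 4-h half-life.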

[6] = tested on: patients with solid tumors; test: tumor response, radiographic tumor assessment every 8 weeks; type: in vivo, human
Outline: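 Patients received continuous IV infusion at fixed dose levels of 1, 2, 4, 8, 12, 18, 27 or 40 mg/hr, with the infusion bag replaced weekly; 4-week cycles without a break. Tumors assessed every 8 weeks (every two cycles). Patients with DLT continued at the next lower dose if toxicities had resolved to grade ≤1 and disease had not progressed.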

Structure (SMILES): CC(C)[C@H]1C(=O)N[C@@H](CCCNC(=N)N)C(=O)NCC(=O)N[C@@H](CC(=O)O)C(=O)N[C@H](Cc2ccccc2)C(=O)N1C [cilengitide]
- clearance ([1]; in vivo): 34-66 mL/min/m^2
- plasma half-life ([1]; in vivo): 3 to 5 h
- metabolism, drug accumulation, or enterohepatic circulation ([1]; intermittent dosing): no evidence of metabolism, drug accumulation, or enterohepatic circulation
- IC50 [2]: ~1 µM
- maximally tolerated dose [3]: not reached
- maximum tolerated dose (MTD) ([4]; continuous infusion, doses up to 40 mg/hr): not reached
- treatment-related hypertension ([4]; in vivo): did not occur in any patients
- maximum feasible dose ([4]; in vivo, iv): 40 mg/h
- cilengitide clearance, range calculated in our study ([5]; continuous infusion 1-40 mg/hr, range across dose levels): 55 – 88 mL/min/m^2
- accumulation of cilengitide in the plasma over time ([5]; continuous infusion, weekly sampling in cycle 1): no evidence of accumulation
- objective responses ([6]; 17 of the 35 patients assessed at the end of cycle 2): No objective responses were observed
- relationship between dose level or steady state concentration (Css) and change in tumor size after two cycles ([6]; data not shown): no significant relationship
- median duration of stable disease ([6]; two patients, cycle = 4 weeks): 3.5 cycles
